# The source made the active and inactive calls. The rule behind the calls is not given here.
# What was measured:
# [1] = target: T1, G-protein coupled receptor 68 (Homo sapiens, UniProt Q15743); experiment: Positive allosteric modulator activity at HA-tagged GPR68 expressed in human HEK293T cells assessed as activation of PKA at pH 7.4 by immunoblotting analysis; format: cell-based; conditions: filed as positive allosteric modulator
# Outline: (§1)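 HEK293 cells stably expressing N-terminal HA-tagged human GPR68 (vector-only line as control), selected with 250 μg/ml G418. Confluent cells were switched to Hams-F12 at pH 8.0 or 7.4 for 1 h, then given vehicle or 50 μM compound for 10 min. Lysate immunoblots were probed for HA, total VASP, p-p42/p44 and β-actin, read with infrared-fluorophore secondaries.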
# [2] = target: T2, G-protein coupled receptor 65 (Homo sapiens, UniProt Q8IYL9); experiment: Positive allosteric modulator activity at human GPR65 expressed in yeast assessed as Gq-yeast growth stimulation at 10 uM by microplate reader analysis
# Outline: (§2)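 Gq-coupled yeast strain expressing receptor, in SD-His-Ura medium (pH 5.4) with 3-amino-1,2,4-triazole at a level giving moderate ligand-free growth (OD 0.2–0.6). Compound at 10 μM final, in triplicate. Starting OD600 0.02; growth 2–5 days at 30°C, read as OD600. Values are 100 × (well OD600 − plate median), given as % growth stimulation, mean ± SEM of three wells.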
# [3] = target: G-prodeshotein coupled receptor 4 (Homo sapiens) (UniProt P46093); experiment: Positive allosteric modulator activity at human GPR4 expressed in yeast assessed as Gq-yeast growth stimulation at 10 uM by microplate reader analysis; outline: as §2
# [4] = target: T1, G-protein coupled receptor 68; experiment: Binding affinity to GPR68 expressed in human HEK293T cells assessed as cAMP production in presence of H+ proton by Split-luciferase based luminescence counter analysis; format: cell-based; conditions: filed as positive allosteric modulator
# Outline: (§3)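 Proton concentration-response of GPR68 (wild type or E160A/K/Q, R189L/M, H269F mutants) in transiently transfected HEK293-T cells. Read-out: GloSensor cAMP, with luciferin loading 90 min at 37°C at pH 8.4. Run with and without increasing modulator concentrations; 20 min at room temperature before luminescence. Proton KA fixed to the proton EC50 without modulator. KB, τA, α, β fitted globally with an operational allosteric model. n=4.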
# [5] = target: C-X-C chemokine receptor type 4 (Homo sapiens) (UniProt P61073); experiment: Agonist activity against CXCR4 receptor (unknown origin) transfected in human HEK293T cells at 10 uM incubated for 15 mins in presence of CXCL12 by luminescence counter analysis; format: functional, cell-based
# Outline: (§4)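 HEK293-T cells transiently transfected with CXCR4 and the GloSensor cAMP reporter, plated in DMEM with 1% dialyzed FBS. Test compound at 10 μM in 20 mM HEPES/HBSS, pH 7.4, 15 min at room temperature. Agonist mode: luciferin (4 mM final) plus 200 nM isoproterenol added, 20 min. Antagonist mode: compound 10 min, then reference agonist at EC80 for 10 min, then luciferin/isoproterenol. Luminescence read. CXCL12 (1 or 3 μM) is the agonist control and AMD3100 (10 μM) the antagonist control. n=2.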
# [6] = target: T1, G-protein coupled receptor 68; experiment: Positive allosteric modulator activity at human GPR68 expressed in yeast assessed as Gq-yeast growth stimulation at 10 uM by microplate reader analysis; conditions: filed as positive allosteric modulator; outline: as §2
# [7] = target: C-X-C chemokine receptor type 4 (Homo sapiens) (UniProt P61073); experiment: Antagonist activity against CXCR4 receptor (unknown origin) transfected in human HEK293T cells at 10 uM incubated for 15 mins in presence of AMD3100 by luminescence counter analysis; format: functional, cell-based; outline: as §4
# [8] = target: T1, G-protein coupled receptor 68; experiment: Positive allosteric modulator activity at HA-tagged GPR68 expressed in human HEK293T cells assessed as activation of p42/p44 MAP kinase at pH 7.4 by immunoblotting analysis; format: cell-based; conditions: filed as positive allosteric modulator; outline: as §1
# HEK293T [9] = experiment: Antagonist activity against GPR65 F242A mutant (unknown origin) transfected in human HEK293T cells incubated for 15 mins by luminescence counter analysis; format: cell-based; conditions: filed as antagonist
# Outline: (§5)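 GloSensor split-luciferase cAMP assay. HEK293-T cells transiently co-transfected with GPR65 (wild type or the D153A, R187L, F242A or Y272A mutant) and GloSensor 7A reporter. Cells plated in DMEM with 1% dialyzed FBS for at least 6 h, then loaded with luciferin (4 mM, in drug buffer pH 8.4) for 90 min at 37°C. Compounds added at set pH in HBSS with 10 mM HEPES/10 mM MES, with TAPS for higher pH. Luminescence read after about 20 min at room temperature. Data normalized to buffer basal and fitted to a 4-parameter logistic.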
# HEK293T [10] = experiment: Antagonist activity against GPR65 R187L mutant (unknown origin) transfected in human HEK293T cells incubated for 15 mins by luminescence counter analysis; format: cell-based; conditions: filed as antagonist; outline: as §5
# [11] = target: T2, G-protein coupled receptor 65; experiment: Antagonist activity against GPR65 (unknown origin) transfected in human HEK293T cells incubated for 15 mins by luminescence counter analysis; format: functional, cell-based; outline: as §5
# [12] = target: T2, G-protein coupled receptor 65; experiment: Antagonist activity against GPR65 (unknown origin) transfected in human HEK293T cells incubated for 15 mins by luminescence counter analysis relative to control; format: functional, cell-based; outline: as §5
# [13] = Antagonist activity against GPR65 D153A mutant (unknown origin) transfected in human HEK293T cells incubated for 15 mins by luminescence counter analysis; format: cell-based; conditions: HEK-293T, 0.25 h; outline: as §5
# HEK293T [14] = experiment: Antagonist activity against GPR65 Y272A mutant (unknown origin) transfected in human HEK293T cells incubated for 15 mins by luminescence counter analysis; format: cell-based; conditions: filed as antagonist; outline: as §5
# [15] = target: T2, G-protein coupled receptor 65; experiment: Agonist activity against GPR65 (unknown origin) transfected in human HEK293T cells incubated for 15 mins by luminescence counter analysis; format: functional, cell-based; conditions: filed as agonist; outline: as §5
# [16] = Antagonist activity against GPR65 D153A mutant (unknown origin) transfected in human HEK293T cells incubated for 15 mins by luminescence counter analysis relative to control; conditions: HEK-293T, 0.25 h, condition central nervous system disease; outline: as §5
# [17] = target: T1, G-protein coupled receptor 68; experiment: Positive allosteric modulator activity at GPR68 expressed in human HEK293T cells assessed as cAMP production in presence of H+ proton by Split-luciferase based luminescence counter analysis (reference value: 26.4 to 43.8 %); format: functional, cell-based; conditions: filed as positive allosteric modulator; outline: as §3
# [18] = target: T1, G-protein coupled receptor 68; experiment: Positive allosteric modulator activity at GPR68 expressed in human HEK293T cells assessed as cAMP production in presence of H+ proton by Split-luciferase based luminescence counter analysis (reference value: 6.53 to 6.72); format: functional, cell-based
# [19] = Positive allosteric modulator activity at GPR68 E160Q mutant transfected in human HEK293T cells assessed as proton-mediated calcium release at 10 uM incubated for 10 mins by Fluo-4 Direct calcium dye based FLIPR assay (reference value: 1.25 +/- 0.01 %); conditions: HEK-293T, condition central nervous system disease
# [20] = Positive allosteric modulator activity at GPR68 R189M mutant transfected in human HEK293T cells assessed as proton-mediated calcium release at 10 uM incubated for 10 mins by Fluo-4 Direct calcium dye based FLIPR assay (reference value: 1.43 +/- 0.01 %); conditions: HEK-293T, condition central nervous system disease
# [21] = Positive allosteric modulator activity at GPR68 R189L mutant transfected in human HEK293T cells assessed as proton-mediated calcium release at 10 uM incubated for 10 mins by Fluo-4 Direct calcium dye based FLIPR assay (reference value: 1.42 +/- 0.01 %); conditions: HEK-293T, condition central nervous system disease
# [22] = Positive allosteric modulator activity at GPR68 R189L mutant transfected in human HEK293T cells assessed as proton-mediated calcium release at 10 uM incubated for 10 mins by Fluo-4 Direct calcium dye based FLIPR assay (reference value: 6.85 +/- 0.02); format: cell-based; conditions: HEK-293T
# [23] = Positive allosteric modulator activity at GPR68 E160K mutant transfected in human HEK293T cells assessed as proton-mediated calcium release at 10 uM incubated for 10 mins by Fluo-4 Direct calcium dye based FLIPR assay (reference value: 1.38 +/- 0.01 %); conditions: HEK-293T, condition central nervous system disease
# [24] = target: T1, G-protein coupled receptor 68; experiment: Positive allosteric modulator activity at GPR68 expressed in human HEK293T cells assessed as proton-mediated calcium release at 10 uM incubated for 10 mins by Fluo-4 Direct calcium dye based FLIPR assay (reference value: 1.30 %); format: functional, cell-based
# [25] = Positive allosteric modulator activity at GPR68 R189M mutant transfected in human HEK293T cells assessed as proton-mediated calcium release at 10 uM incubated for 10 mins by Fluo-4 Direct calcium dye based FLIPR assay (reference value: 6.77 +/- 0.01); format: cell-based; conditions: HEK-293T
# [26] = Positive allosteric modulator activity at GPR68 H269F mutant transfected in human HEK293T cells assessed as proton-mediated calcium release at 10 uM incubated for 10 mins by Fluo-4 Direct calcium dye based FLIPR assay (reference value: 6.44 +/- 0.02); format: cell-based; conditions: HEK-293T
# [27] = Positive allosteric modulator activity at GPR68 E160K mutant transfected in human HEK293T cells assessed as proton-mediated calcium release at 10 uM incubated for 10 mins by Fluo-4 Direct calcium dye based FLIPR assay (reference value: 6.79 +/- 0.02); format: cell-based; conditions: HEK-293T
# [28] = Positive allosteric modulator activity at GPR68 H269F mutant transfected in human HEK293T cells assessed as proton-mediated calcium release at 10 uM incubated for 10 mins by Fluo-4 Direct calcium dye based FLIPR assay (reference value: 1.57 +/- 0.01 %); conditions: HEK-293T, condition central nervous system disease
# [29] = Positive allosteric modulator activity at GPR68 E160Q mutant transfected in human HEK293T cells assessed as proton-mediated calcium release at 10 uM incubated for 10 mins by Fluo-4 Direct calcium dye based FLIPR assay (reference value: 6.86 +/- 0.04); format: cell-based; conditions: HEK-293T
# Sequence of C-X-C chemokine receptor type 4 (Homo sapiens) (P61073 whole entry): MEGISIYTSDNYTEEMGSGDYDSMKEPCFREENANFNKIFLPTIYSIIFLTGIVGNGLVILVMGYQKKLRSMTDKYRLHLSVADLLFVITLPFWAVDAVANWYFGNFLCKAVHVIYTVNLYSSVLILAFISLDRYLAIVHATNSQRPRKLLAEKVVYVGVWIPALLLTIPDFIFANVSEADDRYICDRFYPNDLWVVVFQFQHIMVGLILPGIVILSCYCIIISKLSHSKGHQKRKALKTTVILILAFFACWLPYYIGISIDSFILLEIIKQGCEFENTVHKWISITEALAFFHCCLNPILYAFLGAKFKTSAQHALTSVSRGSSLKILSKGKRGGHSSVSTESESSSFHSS
# T1 sequence (Q15743 whole entry): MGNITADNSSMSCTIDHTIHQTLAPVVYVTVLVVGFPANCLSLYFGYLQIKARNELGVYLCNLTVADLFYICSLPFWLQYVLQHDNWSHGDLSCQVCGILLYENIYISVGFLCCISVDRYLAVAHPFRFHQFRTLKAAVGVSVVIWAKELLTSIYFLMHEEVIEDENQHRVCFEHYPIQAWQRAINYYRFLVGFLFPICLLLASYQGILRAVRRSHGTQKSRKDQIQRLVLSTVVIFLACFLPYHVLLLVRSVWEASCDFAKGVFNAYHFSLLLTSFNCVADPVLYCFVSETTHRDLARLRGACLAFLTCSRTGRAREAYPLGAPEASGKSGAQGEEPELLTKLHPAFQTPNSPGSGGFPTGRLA
# T2 sequence (Q8IYL9 whole entry): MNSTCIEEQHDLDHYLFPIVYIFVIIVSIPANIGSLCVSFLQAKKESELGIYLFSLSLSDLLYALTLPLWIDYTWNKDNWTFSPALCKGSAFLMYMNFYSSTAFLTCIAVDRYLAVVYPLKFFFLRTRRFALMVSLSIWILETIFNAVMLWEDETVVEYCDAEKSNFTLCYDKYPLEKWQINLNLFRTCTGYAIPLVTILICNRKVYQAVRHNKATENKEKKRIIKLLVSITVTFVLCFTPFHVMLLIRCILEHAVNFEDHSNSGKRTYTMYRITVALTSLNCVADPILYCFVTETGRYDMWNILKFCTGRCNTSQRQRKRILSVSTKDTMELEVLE
# Sequence of G-prodeshotein coupled receptor 4 (Homo sapiens) (P46093 whole entry, looked up): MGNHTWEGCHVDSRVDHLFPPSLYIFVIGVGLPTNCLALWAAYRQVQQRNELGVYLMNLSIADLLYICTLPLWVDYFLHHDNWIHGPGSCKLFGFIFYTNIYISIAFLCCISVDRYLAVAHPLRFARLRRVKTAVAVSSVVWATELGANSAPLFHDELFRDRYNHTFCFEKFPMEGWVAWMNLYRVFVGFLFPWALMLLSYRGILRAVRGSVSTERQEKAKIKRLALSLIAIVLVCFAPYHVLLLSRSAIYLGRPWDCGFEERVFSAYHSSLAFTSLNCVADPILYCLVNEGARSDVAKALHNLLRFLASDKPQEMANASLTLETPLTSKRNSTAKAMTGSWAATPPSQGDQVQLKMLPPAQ
smiles,measurement,setting,value
O=C1Nc2ccc(Cl)cc2C(c2ccccc2Cl)=NC1O (stereo unspecified),Activity,[1],Active
same,Activity,[2],inactive
same,Activity,[3],inactive
same,pKb,[4],5.92
same,Activity,[5],inactive
same,Activity,[6],2
same,Activity,[7],inactive
same,Activity,[8],Active
CN1N=C(SCc2ccc(Cl)cc2Cl)Sc2c1cnn(C)c2=O,Activity,HEK293T [9],Active
same,Activity,HEK293T [10],Active
same,EC50,[11],7760 nM
same,Emax,[12],7.6%
same,EC50,[13],1290 nM
same,Activity,HEK293T [14],Active
same,Activity,[15],Active
same,Emax,[16],8.1%
Nc1nc(NCc2cccc(F)c2)nc(-c2cccc(F)c2N)n1,pKb,[4],3.88
COc1ccc(CNc2nc(N)nc(-c3ccccc3CO)n2)cc1,pKb,[4],4.35
O=C1CN=C(c2ccccc2F)c2cc(Cl)ccc2N1,Activity,[5],inactive
same,Activity,[7],inactive
Nc1nc(NCc2ccccc2F)nc(-c2cc(F)c(F)cc2N)n1,pKb,[4],4.93
Nc1nc(NCc2ccccc2F)nc(-c2cccc(F)c2N)n1,pKb,[4],4.11
Nc1nc(NCc2cccc(F)c2)nc(-c2cc(F)c(F)cc2N)n1,pKb,[4],4.66
Nc1nc(NCc2ccccc2)nc(-c2ccccc2N)n1,Emax,[17],50.2%
same,pKb,[4],5.22
same,EC50,[18],63.1 nM
COc1ccc(-c2nc(N)nc(NCc3ccccc3)n2)c(CO)c1,pKb,[4],4.43
O=C1CN=C(c2ccccc2)c2cc(Cl)ccc2N1,Activity,[5],inactive
same,Activity,[7],inactive
Nc1nc(NCCc2ccccc2)nc(-c2ccccc2CO)n1,pKb,[4],5.43
Nc1nc(NCc2cccc(F)c2)nc(-c2ccc(F)c(F)c2CO)n1,pKb,[4],4.01
O=C(Nc1nc(-c2ccc3c(c2)OCCO3)cs1)c1csnn1,Activity,[11]; filed as antagonist,Active
CC(=O)c1cccc(-c2nc(N)nc(Nc3ccc(C)cc3)n2)c1,Emax,[17],67.3%
same,pKb,[4],6.31
same,EC50,[18],57.5 nM
O=C1N[C@H](c2cccc([N+](=O)[O-])c2)c2c(-c3ccco3)n[nH]c21,Emax,[17],60.3%
same,pKb,[4],4.42
same,EC50,[18],107 nM
Nc1nc(NCc2ccccc2)nc(-c2cc(F)cc(F)c2)n1,Emax at 10 µM,[19],1.11%
same,Emax at 10 µM,[20],1.41%
same,Emax at 10 µM,[21],1.49%
same,Emax,[17],70.7%
same,EC50,[22],105 nM
same,Emax at 10 µM,[23],1.38%
same,EC50,[18],110 nM
same,Emax,[24],1.24%
same,EC50,[25],141 nM
same,EC50,[26],324 nM
same,EC50,[27],141 nM
same,Emax at 10 µM,[28],1.63%
same,EC50,[29],102 nM

# From ChEMBL document CHEMBL5661984, “Allosteric ligands for the pharmacologically dark receptors GPR68 and GPR65” (Nature, 2015)
